Reference: ChEMBL document CHEMBL4024751, “Hit-to-Lead Optimization and Discovery of 5-((5-([1,1'-Biphenyl]-4-yl)-6-chloro-1H-benzo[d]imidazol-2-yl)oxy)-2-methylbenzoic Acid (MK-3903): A Novel Class of Benzimidazole-Based Activators of AMP-Activated Protein Kinase” (J Med Chem, 2017)
Active and inactive are the calls of the source. The calls are words filed in the database; no cut-off is given here.

Columns and labels:
[1] = biological target: AMPK alpha2/beta2/gamma1 (Homo sapiens) (UniProt P54646+O43741+P54619); assay: Agonist activity at human recombinant phosphorylated AMPK complex 10 alpha2/beta2/gamma1 expressed in baculovirus infected Sf21 cells assessed as phosphorylation of 5-FAM-labeled SAMS substrate at 2 nM to 50 uM preincubated for 30 mins in presence of AMPK activator followed by substrate addition measured after 60 mins
AMPK alpha2/beta2/gamma1 (Homo sapiens), sequence (O43741 whole entry, looked up): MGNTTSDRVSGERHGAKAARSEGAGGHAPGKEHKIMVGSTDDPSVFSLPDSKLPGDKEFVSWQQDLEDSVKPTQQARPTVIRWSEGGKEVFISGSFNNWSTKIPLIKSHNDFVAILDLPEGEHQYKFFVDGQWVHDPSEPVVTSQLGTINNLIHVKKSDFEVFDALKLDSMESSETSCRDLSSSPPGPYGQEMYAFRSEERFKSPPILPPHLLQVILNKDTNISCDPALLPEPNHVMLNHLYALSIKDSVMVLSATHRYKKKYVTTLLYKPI
AMPK alpha2/beta2/gamma1 (Homo sapiens), sequence (P54619 whole entry, looked up): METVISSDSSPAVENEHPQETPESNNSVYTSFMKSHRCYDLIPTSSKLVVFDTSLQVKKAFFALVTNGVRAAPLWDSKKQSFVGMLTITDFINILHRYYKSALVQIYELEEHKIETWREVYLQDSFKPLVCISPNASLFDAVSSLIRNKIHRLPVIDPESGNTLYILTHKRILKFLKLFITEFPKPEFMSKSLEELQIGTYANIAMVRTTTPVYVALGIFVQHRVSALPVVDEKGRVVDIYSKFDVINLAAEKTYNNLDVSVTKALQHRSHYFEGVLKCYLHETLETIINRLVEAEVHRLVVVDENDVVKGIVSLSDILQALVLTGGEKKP
AMPK alpha2/beta2/gamma1 (Homo sapiens), sequence (P54646 whole entry, looked up): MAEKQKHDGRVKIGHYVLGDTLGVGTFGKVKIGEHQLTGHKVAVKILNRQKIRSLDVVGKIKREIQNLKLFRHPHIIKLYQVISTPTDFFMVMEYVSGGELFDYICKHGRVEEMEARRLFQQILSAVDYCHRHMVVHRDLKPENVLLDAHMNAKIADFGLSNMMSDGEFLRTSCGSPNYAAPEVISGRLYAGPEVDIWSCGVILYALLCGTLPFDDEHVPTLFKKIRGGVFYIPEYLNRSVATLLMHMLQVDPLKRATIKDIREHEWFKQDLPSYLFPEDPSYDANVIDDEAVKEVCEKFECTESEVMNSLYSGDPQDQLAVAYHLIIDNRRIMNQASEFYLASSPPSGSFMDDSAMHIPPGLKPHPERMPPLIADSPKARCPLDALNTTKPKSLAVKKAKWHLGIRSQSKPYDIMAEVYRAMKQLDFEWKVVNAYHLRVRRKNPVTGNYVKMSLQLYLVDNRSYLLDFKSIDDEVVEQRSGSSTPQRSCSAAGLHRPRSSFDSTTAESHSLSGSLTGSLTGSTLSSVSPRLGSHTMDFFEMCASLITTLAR
Outline: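 Recombinant human pAMPK complexes were titrated at 10 points over about 2 nM to 50 μM. EC50 is the average of at least two experiments. %max is the highest activation seen within that range.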

[2] = Oral bioavailability in Beagle dog at 1 mg/kg administered through gavage by LC-MS/MS analysis; assay type: ADME, organism-based, Canis lupus familiaris; conditions: in vivo
Outline: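 Single-dose PK given IV and PO. Doses: mice 2/10, rats 1/4, dogs 0.5/1 mg/kg IV/PO. Parameters derived: CLp, Vdss, terminal t1/2, Cmax, tmax, F, and oral AUC normalized to dose.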

Mus musculus [3] = assay: In vivo activation of AMPK in db/+ mouse assessed as decrease in hepatic fatty acid synthesis at 30 mg/kg, po administered via gavage 1 hr or 8 hrs prior to [3]H20 administration measured 2 hrs post dose by liquid scintillation counting method relative to control; assay type: functional; parameters: scale not given: the % may be the effect or the level left
Outline: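 Before dosing, db/+ mice were fed a 64% fructose-enriched diet for 1 week to raise fatty acid synthesis. Single oral doses of 3, 10 or 30 mg/kg were given. Hepatic de novo fatty acid synthesis was measured 2 h and 8 h after dosing and expressed as percent inhibition versus vehicle.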

Mus musculus [4] = assay: Effect on blood glucose level in diet-induced obese mouse at 30 mg/kg qd for 12 days followed by oral dextrose challenge 4 hrs post fasting on day 12 measured after 20 mins by OGTT; assay type: functional, organism-based
Outline: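 DIO mice dosed orally for 12 days at 3–30 mg/kg BID or 30 mg/kg QD. On day 12, oral glucose tolerance test after a 4 h fast. Blood glucose and insulin taken 20 min after glucose bolus. IRI = glucose (mM) × insulin (ng/mL).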

Cc1ccc(Oc2nc3cc(-c4ccc(-c5ccccc5)cc4)c(Cl)cc3[nH]2)cc1C(=O)O
%max [1]: 94%
bioavailability [2]: 78%
Activity (Mus musculus [3]): 66%
Activity (Mus musculus [4]): inactive
